Screening data deposited in PubChem BioAssay by several laboratories.
An excerpt weighted towards active compounds, which were near 27% of everything screened.
CYP2C9 inhib = blockers of cytochrome P450 2C9 activity – biochemical, luminescence, ADME assay, primary screen; P11712; inhibition, % at 5 µM; 20% of 96,000 active; CYP2C9 Supersomes, luciferin-H conversion;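 active = blocking of liver enzyme CYP2C9 beyond about 50% at 5 µM, limit read from the data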
Target sequence (P11712 whole entry, looked up): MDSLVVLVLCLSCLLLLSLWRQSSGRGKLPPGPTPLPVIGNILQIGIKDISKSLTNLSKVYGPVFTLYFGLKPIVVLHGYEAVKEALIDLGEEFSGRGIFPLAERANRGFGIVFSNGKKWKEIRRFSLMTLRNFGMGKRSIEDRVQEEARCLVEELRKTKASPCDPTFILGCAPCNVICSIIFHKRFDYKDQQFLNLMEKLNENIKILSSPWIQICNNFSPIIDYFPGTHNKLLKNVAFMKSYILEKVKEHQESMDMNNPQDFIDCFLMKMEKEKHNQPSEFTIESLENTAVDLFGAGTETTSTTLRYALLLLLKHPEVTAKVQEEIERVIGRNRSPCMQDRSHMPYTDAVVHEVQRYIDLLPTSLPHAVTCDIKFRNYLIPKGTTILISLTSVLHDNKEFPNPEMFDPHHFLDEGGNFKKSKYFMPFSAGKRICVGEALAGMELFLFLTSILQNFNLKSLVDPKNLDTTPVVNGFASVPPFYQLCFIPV
CYP2C19 activ = human CYP2C19 activators, primary screen, biochemical, luminescence | recombinant CYP2C19, luciferin-H EGE luminescence; stronger effect = higher value; 0 = fully inhibited enzyme, 1 = untreated enzyme | activation factor at 5 µM | Cytochrome P450 2C19 (Homo sapiens), P33261 | 96,000 tested, under 10 active;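 active = activation factor of at least 2 at 5 µM in the primary screen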;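 also: 0 = wells with 2.5 mM tranylcypromine and 1 = vehicle-only wells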
CYP2C9 act = human CYP2C9 activators, primary screen, biochemical, luminescence | Cytochrome P450 2C9 (Homo sapiens), P11712 | recombinant CYP2C9, luciferin-H conversion; stronger effect = higher value; factor 1 = untreated enzyme, 0 = blocked | activation factor at 5 µM | 1.4% of 96,000 active | AID 1024, 2008;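 active = activation factor of 2 or more for CYP2C9 at a 5 µM dose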;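 also: 0 = sulfaphenazole-blocked wells and 1 = vehicle-only wells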
Cav3 T inh = Cav3.2 calcium influx blockers – cell-based, Fluo-4 calcium fluorescence, FDSS, MLSMR library, primary screen. Voltage-dependent T-type calcium channel subunit alpha-1H (Homo sapiens), O95180. Cav3.2-expressing cells; stronger effect = lower value. B-score at 10 µM. 4% of 100,000 active. AID 449739, 2010;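 active = single-dose well whose peak fluorescence ratio is a statistical outlier from its plate by either plate-standardised score or position-corrected B-score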
HIV Rev-RRE inh = HIV-1 Rev-RRE binding inhibitors, primary screen, biochemical, FRET, protein-RNA interaction. inhibition, % at 8 µM. P05866. Rev peptide-RRE RNA binding. 0.79% of 97,000 active. AID 704, 2007;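 active = inhibition above the screen-wide mean plus 3 SD, cut at about 35% in these data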;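 also: 0% = median DMSO wells and 100% = median Neomycin B control wells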
Target sequence (P05866 whole entry, looked up): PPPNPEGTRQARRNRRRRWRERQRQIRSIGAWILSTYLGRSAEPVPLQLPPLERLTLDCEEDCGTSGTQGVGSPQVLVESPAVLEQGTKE
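System: Cy5-labelled duplex RRE RNA binding fluorescein-labelled HIV Rev peptide; Signal: fluorescein-to-Cy5 FRET, 480 nm excitation; Also added: labelled Rev peptide; Compound: one concentration, 8 µM nominal; Buffer or medium: HEPES pH 7.5 salt buffer with EDTA; Read-out: % inhibition of FRET ratio versus controls; Schedule: 5 min preincubation and 15 min binding, 25 °C.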
CYP2C19 inhib = blockers of cytochrome P450 2C19 activity – biochemical, luminescence, ADME assay, primary screen; P33261; CYP2C19 Supersomes, luciferin-H EGE luminescence, 30 min; inhibition, % at 5 µM; 21% of 96,000 active; AID 778, 2007;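 active = CYP2C19 inhibition above a set limit at 5 µM in the primary screen, cut at about 50% in these data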;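 also: plate controls were negative control wells for no effect and 2.5 mM tranylcypromine positive control for full effect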
An asterisk follows results filed as active; · = not tested or not shown.

SMILES	CYP2C9 inhib	CYP2C19 activ	CYP2C9 act	Cav3 T inh	HIV Rev-RRE inh	CYP2C19 inhib
CCOC(=O)COc1cccc2c(=O)n(CC(=O)NCc3ccc4c(c3)OCO4)ccc12	·	·	·	-0.814	5.2	·
Cn1c(C(=O)N2CCCCCC2)cc2c(=O)n(C)c3ccccc3c21	-4.1	0.6	1	0.395	4.9	35.1
COc1ccc(-c2nn3c(-c4ccccn4)nnc3s2)cc1OC	·	·	·	0.869	·	·
COC(=O)c1ccc(C(=O)OC)c(NC(=O)CS(=O)(=O)Cc2ccccc2)c1	45.4	0.6	0.5	-0.0541	6.2	38.6
Cc1ccc(-c2c(C)n([O-])c3c([n+]2=O)CCCC3)o1	14.1	0.8	0.9	-0.131	2.9	19.1
CC1CCc2ccccc2N1C(=O)c1cccs1 (configuration not stated)	27.8	0.8	0.7	-1.17	-5.5	21.7
C=CCSc1nnc(-c2ccc(Cl)cc2Cl)o1	32.0	0.2	0.7	·	7.7	84.2*
CCOC(=O)c1sc2nc(CC(=O)OC)nc(N3CCN(c4ccc(OC)cc4)CC3)c2c1C	95.6*	0.1	0	-1.48	-0.9	88.7*
CC1CCC(NC(=O)CN2C(=O)C3CCCN3c3ncc(Cl)cc32)CC1 (configuration not stated)	44.1	0.6	0.6	-6.54*	-1.7	37.9
Cc1occc1-c1nnc(SCC(=O)NCCc2ccccc2)n1C(C)c1ccccc1 (configuration not stated)	84.4*	0.7	0.2	-3.48	·	25.5
COc1ccc(C2C(C#N)=C(N)Oc3c2c(C)nn3-c2ccccc2)cc1Cn1nc(C)c([N+](=O)[O-])c1C (configuration not stated)	85.0*	0.7	0.2	0.39	8.6	30.9
Cc1oc(-c2ccc(Cl)cc2)nc1CN1CCCC(C(=O)NCc2ccco2)C1 (configuration not stated)	35.1	0.6	0.6	-2.6	9.6	37.8
Brc1ccc(Oc2ncc(CN3CCN(c4ccccc4)CC3)s2)cc1	70.7*	0.4	0.3	-0.283	13.4	57.3*
Cc1cccc(N2CCN(C(=O)CCc3nc4ccccc4[nH]3)CC2C)c1 (configuration not stated)	56.4*	0.2	0.4	-0.476	6.0	75.2*
O=C(NCc1cccc(Br)c1)C1CC(c2cc(C(F)(F)F)cc(C(F)(F)F)c2)=NO1 (configuration not stated)	·	·	·	1	·	·
Cc1c(C#N)c2ncn(Cc3ccccc3)c(=O)c2n1-c1ccccc1	63.0*	0.6	0.4	1.66	5.7	44.7
O=C(CSc1nnc(-c2cccnc2)n1Cc1ccccc1)NCc1ccco1	-5.0	1.1	1.1	1.68	1.2	-7.3
COC(=O)c1ccccc1NC(=O)C1CC(=O)N(c2ccc(C)c(C)c2)C1 (configuration not stated)	-54.5	0.6	1.5	-2.75	17.2	37.4
O=C(Nc1ccccc1C(=O)NCCN1CCOCC1)c1ccco1	15.9	0.9	0.8	0.164	5.1	12.1
COc1ccc2[nH]c(=O)c(CNc3cccc(C)c3)cc2c1	38.4	0.2	0.6	-0.707	57.2*	82.4*
O=C(Nc1cccc2ccccc12)NC1CCCc2ccccc21 (configuration not stated)	1.9	0.6	1	-1.68	19.4	38.9
COc1cc(OC)c(C2CC(=O)N3CN(c4ccccc4C)CSC3=C2C#N)cc1OC (configuration not stated)	86.2*	0.5	0.1	0.895	·	48.9
c1ccc(-c2nnc(CN3CCN(C(c4ccccc4)c4ccccc4)CC3)o2)cc1	·	·	·	-4.56	·	·
O=C(CN(Cc1ccc(F)cc1)C(=O)CCC(=O)Nc1ccccn1)NCc1ccco1	31.1	0.7	0.7	·	1.6	31.2
O=C(CS(=O)CC(=O)N(CC(=O)NC1CCCC1)C1CCCCC1)Nc1ccc(F)cc1 (configuration not stated)	57.4*	0.9	0.4	-0.211	6.3	8.4
SMILES	CYP2C9 inhib	CYP2C19 activ	CYP2C9 act	Cav3 T inh	HIV Rev-RRE inh	CYP2C19 inhib
CC(C)(C)c1nc(S(=O)(=O)c2ccc(Cl)cc2)c(N2CCOCC2)o1	0.4	0.9	1	-0.473	1.0	12.7
CCC(C)n1c(SCC(=O)Nc2cc(C)on2)nc2ccccc2c1=O (configuration not stated)	52.2*	0.4	0.5	-2.01	9.3	61.6*
COC(=O)CSc1nnc(CNc2ccc(OC)cc2)n1C	-4.5	0.4	1	0.574	2.9	57.9*
CC(C)(C)NS(=O)(=O)c1ccc(Oc2ncc(C(F)(F)F)cc2Cl)cc1	-8.9	0.9	1.1	-0.116	7.4	6.1
CCCC1=C(C(=O)OCC)C(c2ccc(O)cc2)n2ncnc2N1 (configuration not stated)	93.3*	0.7	0.1	-0.633	0.1	25.9
CCC(C)NS(=O)(=O)c1ccc(OCC(=O)N2CCCC2)cc1 (configuration not stated)	·	·	·	-0.123	-0.5	·
CC(C)c1cc(NC(=O)CSc2nnc(-c3ccccc3F)n2C)on1	58.3*	0.6	0.4	0.325	·	39.9
COc1ccc(OC)c(-c2[nH]nc3c2C(c2ccco2)C(C#N)=C(N)O3)c1 (configuration not stated)	38.8	0.2	0.6	0.614	10.4	80.4*
O=C(c1ccc(Br)cc1)C1CCc2occc2C1=O (configuration not stated)	65.8*	0	0.3	0.295	20.0	97.1*
COc1ccc(-c2cc(O)cc(O)c2)cc1	59.7*	0.4	0.4	-0.966	9.9	58.8*
COc1cc(C(=O)Nc2ccc3c(c2)OCCO3)ccc1OC(C)C	10.1	0.4	0.9	·	4.1	55.4*
CCOc1ccc(-c2onc(C(F)(F)F)c2-c2cscn2)c(O)c1	-77.8	0.7	1.8	-1.54	7.7	26.2
Cc1cc(C(C)(C)C)oc1C(=O)N(CC(=O)NC1CCCC1)Cc1ccc(F)cc1	-8.6	0.7	1.1	-1.33	3.0	29.8
CCC(C(=O)O/N=C(\N)c1cccc(C)c1)c1ccccc1 (configuration not stated)	23.1	0.9	0.8	-3.34	9.1	11.8
O=C(CN(C(=O)CCC(=O)Nc1nccs1)c1ccc(F)cc1)NCc1ccco1	32.4	0.3	0.7	·	2.7	65.2*
CCOc1ccccc1NC(=O)CSc1nnc(Cc2cccn2C)n1-c1ccc(F)cc1	28.0	0.9	0.7	-9.29*	-2.9	8.7
O=C(Cn1c(=O)n(Cc2ccco2)c(=O)c2c3c(sc21)CCCCC3)Nc1ccccc1	42.8	1	0.6	-4.52*	1.2	3.2
